Test results: ChEMBL document CHEMBL4689842, “EUbOPEN Chemogenomics Library wave 1” (2021)

System: U2OS
Assay: Multiplex assay against U2OS
Assay type: toxicity, cell-based
Conditions: human
Summary of the method: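 Live cells were stained at seeding with Hoechst33342, BioTracker Green Microtubule Cytoskeleton Dye, MitoTracker Red and Annexin V Alexa Fluor 680. Following compound addition, they were imaged on a CQ1 microscope at 37°C and 5% CO2 and gated by CellPathfinder machine learning into Hoechst high-intensity objects or normal cells, with normal cells split into healthy, pyknosed or fragmented nuclei and pyknosed cells into mitotic or apoptotic. Tubulin, mitochondrial-mass and membrane-permeability phenotypes are per cents of healthy-nucleus cells.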

[1] = 12 h, 1 µM, compound concentration 1 uM, replicate 1
[2] = 12 h, 1 µM, compound concentration 1 uM, replicate 2
[3] = 12 h, 10 µM, compound concentration 10 uM, replicate 1
[4] = 12 h, 10 µM, compound concentration 10 uM, replicate 2
[5] = 24 h, 1 µM, compound concentration 1 uM, replicate 1
[6] = 24 h, 1 µM, compound concentration 1 uM, replicate 2
[7] = 24 h, 10 µM, compound concentration 10 uM, replicate 1
[8] = 24 h, 10 µM, compound concentration 10 uM, replicate 2
[9] = 48 h, 1 µM, compound concentration 1 uM, replicate 1
[10] = 48 h, 1 µM, compound concentration 1 uM, replicate 2
[11] = 48 h, 10 µM, compound concentration 10 uM, replicate 1
[12] = 48 h, 10 µM, compound concentration 10 uM, replicate 2

Question: What does the source list for `CN(C)C(=O)N[C@H]1CC[C@H](CCN2CCN(c3cccc(Cl)c3Cl)CC2)CC1.Cl` [CARIPRAZINE HYDROCHLORIDE]?
Answer: Population Apoptotic (%) [1]: 20%; Population Fragmented Nuclei (%) [1]: 14%; Population Healthy Nuclei (%) [1]: 79%; Population Hoechst High Intensity Objects (%) [1]: 8%; Population Membrane Permeable-Phenotype (%) [1]: 4%; Population Mitotic Cells (%) [1]: 80%; Population Normal (%) [1]: 91%; Population Pyknosed Nuclei (%) [1]: 6%; Population Tubulin-Different-Phenotype (%) [1]: 14%; Total Cell Count [1]: 84; Population Apoptotic (%) [2]: 60%; Population Fragmented Nuclei (%) [2]: 7%; Population Healthy Nuclei (%) [2]: 84%; Population Hoechst High Intensity Objects (%) [2]: 6%; Population Membrane Permeable-Phenotype (%) [2]: 6%; Population Mitochondria Different-Phenotype (%) [2]: 29%; Population Mitotic Cells (%) [2]: 40%; Population Normal (%) [2]: 93%; Population Pyknosed Nuclei (%) [2]: 8%; Population Tubulin-Different-Phenotype (%) [2]: 22%; Total Cell Count [2]: 61; Population Apoptotic (%) [3]: 50%; Population Fragmented Nuclei (%) [3]: 15%; Population Healthy Nuclei (%) [3]: 59%; Population Hoechst High Intensity Objects (%) [3]: 8%; Population Membrane Permeable-Phenotype (%) [3]: 14%; Population Mitochondria Different-Phenotype (%) [3]: 97%; Population Mitotic Cells (%) [3]: 50%; Population Normal (%) [3]: 91%; Population Tubulin-Different-Phenotype (%) [3]: 100%; Total Cell Count [3]: 78; Population Apoptotic (%) [4]: 36%; Population Fragmented Nuclei (%) [4]: 17%; Population Healthy Nuclei (%) [4]: 57%; Population Hoechst High Intensity Objects (%) [4]: 3%; Population Membrane Permeable-Phenotype (%) [4]: 47%; Population Mitochondria Different-Phenotype (%) [4]: 95%; Population Mitotic Cells (%) [4]: 63%; Population Normal (%) [4]: 96%; Population Pyknosed Nuclei (%) [4]: 25%; Population Tubulin-Different-Phenotype (%) [4]: 95%; Total Cell Count [4]: 79; Population Apoptotic (%) [5]: 41%; Population Fragmented Nuclei (%) [5]: 13%; Population Healthy Nuclei (%) [5]: 73%; Population Hoechst High Intensity Objects (%) [5]: 9%; Population Membrane Permeable-Phenotype (%) [5]: 4%; Population Mitochondria Different-Phenotype (%) [5]: 17%; Population Mitotic Cells (%) [5]: 58%; Population Normal (%) [5]: 90%; Population Pyknosed Nuclei (%) [5]: 13%; Population Tubulin-Different-Phenotype (%) [5]: 8%; Total Cell Count [5]: 102; Population Apoptotic (%) [6]: 66%; Population Fragmented Nuclei (%) [6]: 6%; Population Healthy Nuclei (%) [6]: 84%; Population Hoechst High Intensity Objects (%) [6]: 4%; Population Membrane Permeable-Phenotype (%) [6]: 7%; Population Mitochondria Different-Phenotype (%) [6]: 22%; Population Mitotic Cells (%) [6]: 33%; Population Normal (%) [6]: 95%; Population Pyknosed Nuclei (%) [6]: 9%; Population Tubulin-Different-Phenotype (%) [6]: 14%; Total Cell Count [6]: 67; Population Apoptotic (%) [7]: 57%; Population Fragmented Nuclei (%) [7]: 13%; Population Healthy Nuclei (%) [7]: 57%; Population Hoechst High Intensity Objects (%) [7]: 13%; Population Membrane Permeable-Phenotype (%) [7]: 28%; Population Mitochondria Different-Phenotype (%) [7]: 97%; Population Mitotic Cells (%) [7]: 42%; Population Normal (%) [7]: 86%; Population Pyknosed Nuclei (%) [7]: 28%; Total Cell Count [7]: 84; Population Apoptotic (%) [8]: 94%; Population Fragmented Nuclei (%) [8]: 23%; Population Healthy Nuclei (%) [8]: 55%; Population Hoechst High Intensity Objects (%) [8]: 3%; Population Membrane Permeable-Phenotype (%) [8]: 42%; Population Mitochondria Different-Phenotype (%) [8]: 95%; Population Mitotic Cells (%) [8]: 5%; Population Normal (%) [8]: 96%; Population Pyknosed Nuclei (%) [8]: 20%; Population Tubulin-Different-Phenotype (%) [8]: 95%; Total Cell Count [8]: 87; Population Apoptotic (%) [9]: 27%; Population Fragmented Nuclei (%) [9]: 9%; Population Hoechst High Intensity Objects (%) [9]: 6%; Population Membrane Permeable-Phenotype (%) [9]: 0%; Population Mitochondria Different-Phenotype (%) [9]: 12%; Population Mitotic Cells (%) [9]: 72%; Population Normal (%) [9]: 93%; Population Pyknosed Nuclei (%) [9]: 8%; Population Tubulin-Different-Phenotype (%) [9]: 7%; Total Cell Count [9]: 140; Population Apoptotic (%) [10]: 50%; Population Fragmented Nuclei (%) [10]: 6%; Population Healthy Nuclei (%) [10]: 82%; Population Hoechst High Intensity Objects (%) [10]: 2%; Population Membrane Permeable-Phenotype (%) [10]: 9%; Population Mitochondria Different-Phenotype (%) [10]: 15%; Population Mitotic Cells (%) [10]: 50%; Population Normal (%) [10]: 97%; Population Pyknosed Nuclei (%) [10]: 10%; Population Tubulin-Different-Phenotype (%) [10]: 13%; Total Cell Count [10]: 94; Population Apoptotic (%) [11]: 79%; Population Fragmented Nuclei (%) [11]: 12%; Population Healthy Nuclei (%) [11]: 59%; Population Hoechst High Intensity Objects (%) [11]: 13%; Population Membrane Permeable-Phenotype (%) [11]: 26%; Population Mitochondria Different-Phenotype (%) [11]: 96%; Population Mitotic Cells (%) [11]: 20%; Population Normal (%) [11]: 86%; Population Pyknosed Nuclei (%) [11]: 27%; Population Tubulin-Different-Phenotype (%) [11]: 96%; Total Cell Count [11]: 101; Population Apoptotic (%) [12]: 70%; Population Fragmented Nuclei (%) [12]: 20%; Population Healthy Nuclei (%) [12]: 53%; Population Hoechst High Intensity Objects (%) [12]: 2%; Population Membrane Permeable-Phenotype (%) [12]: 42%; Population Mitochondria Different-Phenotype (%) [12]: 89%; Population Mitotic Cells (%) [12]: 29%; Population Normal (%) [12]: 97%; Population Pyknosed Nuclei (%) [12]: 25%; Population Tubulin-Different-Phenotype (%) [12]: 82%; Total Cell Count [12]: 108
